Source: ChEMBL document CHEMBL4020827, “Targeting Multiple Effector Pathways in Pancreatic Ductal Adenocarcinoma with a G-Quadruplex-Binding Small Molecule” (J Med Chem, 2018)
Activity calls are given as the source filed them. The rule behind the calls is not given here.

Columns and labels:
PANC-1 [1] = test: Effect on ARF6 gene expression in human PANC1 cells at 400 nM after 6 hrs by RNA sequence analysis relative to control; assay type: functional
Procedure, shortened: (§1)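 PANC-1 (0.35 x 10^6) or MIA PaCa-2 (1.5 x 10^6) cells seeded overnight in 60 mm plates, then exposed to 400 nM compound for 6 or 24 h; untreated cells as controls. Cells were mycoplasma-free and STR-certified. Differential expression by RNA-seq, called at FDR < 0.1.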

MIA PaCa-2 [2] = test: Effect on PARD6A gene expression in human MIAPaCa2 cells at 400 nM after 6 hrs by RNA sequence analysis relative to control; assay type: functional
PANC-1 [3] = test: Effect on AKT1S1 gene expression in human PANC1 cells at 400 nM after 24 hrs by RNA sequence analysis relative to control; assay type: functional; procedure, shortened: as §1
PANC-1 [4] = test: Effect on IQSEC1 gene expression in human PANC1 cells at 400 nM after 6 hrs by RNA sequence analysis relative to control; assay type: functional
MIA PaCa-2 [5] = test: Effect on MAPK11 gene expression in human MIAPaCa2 cells at 400 nM after 24 hrs by RNA sequence analysis relative to control; assay type: functional
MIA PaCa-2 [6] = test: Antitumor activity against human MIAPaCa2 cells xenografted in CD-1 nude mouse assessed as change in tumor volume at 15 mg/kg, iv administered twice weekly for 4 weeks measured on day 62 relative to control; assay type: functional
Procedure, shortened: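 Female CD-1 nude mice (2-3 months, 20−25 g) given 5 x 10^6 MIA PaCa-2 cells subcutaneously in right flank with Matrigel; dosing began once tumors were established (approx. 13 days, mean 0.05 cm3). Eight mice/group, IV in saline twice weekly for 28 days (8 doses) against a saline group. Tumors measured by calliper (length × width × height × π/6), with body weight. Student's t test.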

CAPAN-1 = test: Growth inhibition of human Capan1 cells after 96 hrs by SRB assay; assay type: functional, cell-based; conditions: CAPAN-1, 96 h
Procedure, shortened: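 Cell lines kept at 37 °C, 5% CO2 in medium with 10% FBS and 2 mM L-glutamine. Compound dissolved in water, filter-sterilised, 10 mM stock diluted into media. Growth read by 96 h sulforhodamine B assay, absorbance at 540 nm. IC50 taken from mean absorbance per concentration as % of untreated wells, >3 individual determinations with standard deviations.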

PANC-1 [7] = test: Effect on ULK1 gene expression in human PANC1 cells at 400 nM after 24 hrs by RNA sequence analysis relative to control; assay type: functional
Procedure, shortened: (§2)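 RNA-seq: cells seeded overnight in 60 mm plates (PANC-1 0.35 x 10^6, MIA PaCa-2 1.5 x 10^6 cells/well), then exposed to 400 nM compound for 6 or 24 h against untreated controls. Cell lines mycoplasma-free by RNA-capture ELISA and STR-profiled. Differentially expressed genes called at FDR < 0.1.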

MIA PaCa-2 [8] = test: Effect on RPTOR gene expression in human MIAPaCa2 cells at 400 nM after 6 hrs by RNA sequence analysis relative to control; assay type: functional; procedure, shortened: as §2
MIA PaCa-2 [9] = test: Antitumor activity against human MIAPaCa2 cells xenografted in CD-1 nude mouse assessed as tumor growth inhibition administered twice weekly for 4 weeks; assay type: functional, cell-based
Procedure, shortened: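 Female CD-1 nude mice (2-3 months, 20−25 g) given 5 x 10^6 MIA PaCa-2 cells s.c. in right flank in RPMI + Matrigel; dosing began once tumors were established (~13 days, mean 0.05 cm3). Groups of eight received IV doses in saline, twice weekly for 28 days (8 doses), against a saline group. Tumors measured by calliper (length × width × height × π/6) every 3−4 days, to day 62; Student's t test.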

MIA PaCa-2 [10] = test: Effect on CBFA2T3 gene expression in human MIAPaCa2 cells at 400 nM after 24 hrs by RNA sequence analysis relative to control; assay type: functional; procedure, shortened: as §1
MIA PaCa-2 [11] = test: Effect on TEAD3 gene expression in human MIAPaCa2 cells at 400 nM after 6 hrs by RNA sequence analysis relative to control; assay type: functional; procedure, shortened: as §2
PANC-1 [12] = test: Effect on TEAD4 gene expression in human PANC1 cells at 400 nM after 24 hrs by RNA sequence analysis relative to control; assay type: functional; procedure, shortened: as §2
Homo sapiens [13] = species on record: Homo sapiens; test: Stabilization of G-quadruplex DNA in human PANC1 cells assessed as induction of DNA damage at G4 site by measuring increase in colocalization of BG4 and 53BP1 foci at 400 nM after 24 hrs by FITC/Cy5/DAPI staining based immunofluorescence assay relative to control; assay type: cell-based
PANC-1 [14] = test: Effect on PCK2 gene expression in human PANC1 cells at 400 nM after 24 hrs by RNA sequence analysis relative to control; assay type: functional
MIA PaCa-2 [15] = test: Effect on CTBP1 gene expression in human MIAPaCa2 cells at 400 nM after 24 hrs by RNA sequence analysis relative to control; assay type: functional; procedure, shortened: as §1
PANC-1 [16] = test: Effect on CBFA2T3 gene expression in human PANC1 cells at 400 nM after 6 hrs by RNA sequence analysis relative to control; assay type: functional; procedure, shortened: as §1
PANC-1 [17] = test: Effect on TEAD4 gene expression in human PANC1 cells at 400 nM after 6 hrs by RNA sequence analysis relative to control; assay type: functional; procedure, shortened: as §2
PANC-1 [18] = test: Effect on RPTOR gene expression in human PANC1 cells at 400 nM after 24 hrs by RNA sequence analysis relative to control; assay type: functional; procedure, shortened: as §2
PANC-1 [19] = test: Effect on PFKL gene expression in human PANC1 cells at 400 nM after 24 hrs by RNA sequence analysis relative to control; assay type: functional
MIA PaCa-2 [20] = test: Effect on ULK1 gene expression in human MIAPaCa2 cells at 400 nM after 6 hrs by RNA sequence analysis relative to control; assay type: functional; procedure, shortened: as §2
MIA PaCa-2 [21] = test: Effect on FASN gene expression in human MIAPaCa2 cells at 400 nM after 6 hrs by RNA sequence analysis relative to control; assay type: functional; procedure, shortened: as §1
PANC-1 [22] = test: Effect on PFKFB4 gene expression in human PANC1 cells at 400 nM after 6 hrs by RNA sequence analysis relative to control; assay type: functional
PANC-1 [23] = test: Effect on FASN gene expression in human PANC1 cells at 400 nM after 24 hrs by RNA sequence analysis relative to control; assay type: functional; procedure, shortened: as §1
PANC-1 [24] = test: Effect on SHANK2 gene expression in human PANC1 cells at 400 nM after 24 hrs by RNA sequence analysis relative to control; assay type: functional; procedure, shortened: as §2
[25] = Binding affinity to 5'-FAM/3'-TAMRA labeled BCL2 promoter G-quadruplex DNA (unknown origin) assessed as change in melting temperature at 1 uM by FRET assay
Procedure, shortened: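 FRET melting with FAM/TAMRA dual-labelled oligonucleotides at 400 nM, annealed at 95 °C for 10 min in 60 mM potassium cacodylate pH 7.4 and slowly cooled. Ligand final 1 μM; solution contains 50 mM K+. Fluorescence read every 0.5 °C over 30–100 °C with 30 s hold, excitation 450–495 nm and emission 515–545 nm. ΔTm from curve fitting, triplicate measurements.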

Homo sapiens [26] = species on record: Homo sapiens; test: Stabilization of G-quadruplex DNA in human PANC1 cells assessed as increase in BG4 foci at 400 nM after 6 to 24 hrs by FITC/Cy5/DAPI staining based immunofluorescence assay; assay type: cell-based

In the case of `O=C1c2ccc3c4c(c(NCCN5CCCC5)cc(c24)C(=O)N1CCCN1CCOCC1)C(=O)N(CCCN1CCOCC1)C3=O`, the log2FC (PANC-1 [1]) is reported as -0.74, the log2FC (MIA PaCa-2 [2]) is reported as -0.83 and the log2FC (PANC-1 [3]) is reported as -0.83. It also gave a log2FC (PANC-1 [4]) of -0.86, a log2FC (MIA PaCa-2 [5]) of -2.56 and an Activity (MIA PaCa-2 [6]) of -85%. For the same molecule, the IC50 (CAPAN-1) was 16 nM, the log2FC (PANC-1 [7]) was -0.81 and the log2FC (MIA PaCa-2 [8]) was -1.41. The TGI (MIA PaCa-2 [9]) was “Dose-dependent effect”, the log2FC (MIA PaCa-2 [10]) was -2.86 and the log2FC (MIA PaCa-2 [11]) was -1.06. The log2FC (PANC-1 [12]) was -0.47, the Activity (Homo sapiens [13]) was 50% and the log2FC (PANC-1 [14]) was -0.56. For the same molecule, the log2FC (MIA PaCa-2 [15]) was -1.17, the log2FC (PANC-1 [16]) was -2.18 and the log2FC (PANC-1 [17]) was -0.23. It also gave a log2FC (PANC-1 [18]) of -0.5, a log2FC (PANC-1 [19]) of -0.98 and a log2FC (MIA PaCa-2 [20]) of 0.03. It also gave a log2FC (MIA PaCa-2 [21]) of -0.06, a log2FC (PANC-1 [22]) of -0.57 and a log2FC (PANC-1 [23]) of -0.7. The log2FC (PANC-1 [24]) was -0.44, the ΔTm [25] was 13.3 °C and the Activity (Homo sapiens [26]) was “Active”.
